Results taken from ChEMBL document CHEMBL1629439, “High-throughput identification of antibacterials against methicillin-resistant Staphylococcus aureus (MRSA) and the transglycosylase” (Bioorg Med Chem, 2010).
In brackets after ≈: the same amount, converted by molar mass.

Tests used:
Serratia marcescens = test: Antimicrobial activity against Serratia marcescens ATCC 14756 after 18 to 24 hrs by alamar blue assay; format: functional
In short: (§1)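 Broth microdilution per NCCLS in Mueller-Hinton broth, 8-point twofold dilutions, 384-well format. Exponential-phase cells at 5 × 10^5 cells/ml incubated with compound 18–24 h at 37 °C, then 20% Alamar blue added and fluorescence read. MIC90 taken as the lowest concentration preventing at least 90% bacterial growth.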

Escherichia coli = test: Antimicrobial activity against Escherichia coli ATCC […] after 18 to 24 hrs by alamar blue assay; format: functional; in short: as §1
[1] = Displacement of fluorescein-labeled moenomycin from transglycosylase in Escherichia coli ATCC […] assessed as inhibition of lipid II polymerization after 30 mins by fluorescence anisotropy binding assay; set-up: species or system Staphylococcus aureus
In short: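 Full-length bifunctional PBP (TGase) at 10 µg/ml mixed with 100 nM fluorescent moenomycin in 10 mM Tris, 100 mM NaCl, pH 8.0, in 1536-well plates. 1 µl of 1 mM compound stock added. 10 µM moenomycin and 2.5% DMSO served as positive and negative controls. After 30 min, drop in fluorescence anisotropy read. Ki derived from Kd and IC50. Same SA enzyme serves all S. aureus strains.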

[2] = test system: Mycolicibacterium smegmatis; test: Antimicrobial activity against Mycobacterium smegmatis BCRC 11565 after 18 to 24 hrs by alamar blue assay; format: functional; in short: as §1
[3] = test system: Stenotrophomonas maltophilia; test: Antimicrobial activity against Stenotrophomonas maltophilia ATCC 13637 after 18 to 24 hrs by alamar blue assay; format: functional; in short: as §1
Staphylococcus aureus [4] = test: Antimicrobial activity against methicillin-resistant Staphylococcus aureus isolate NTUH4722 after 18 to 24 hrs by alamar blue assay; format: functional
In short: (§2)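 Broth microdilution per NCCLS standard, Mueller-Hinton broth, 8-point twofold dilutions; exponentially growing cells at 5 10^5 cells/ml with compound, 18–24 h at 37 C; 20% Alamar blue added, fluorescence read; MIC90 taken as lowest concentration preventing at least 90% growth.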

Pseudomonas aeruginosa = test: Antimicrobial activity against Pseudomonas aeruginosa ATCC 25619 after 18 to 24 hrs by alamar blue assay; format: functional; in short: as §1
Acinetobacter baumannii = test: Antimicrobial activity against Acinetobacter baumannii ATCC 49139 after 18 to 24 hrs by alamar blue assay; format: functional; in short: as §1
[5] = Inhibition of transglycosylase in Escherichia coli ATCC […] assessed as inhibition of NBD- labelled lipid II polymerization
In short: (§3)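 100 µM NBD-labelled lipid II incubated 30 min with full-length PBP (EC, SA or Mtb) and 10 ng/µl N-acetylmuramidase in 50 mM Tris-HCl pH 8.0, 10 mM MgCl2, 0.1% Triton X-100, 10% DMSO, 15% MeOH. Supernatant run on anion-exchange HPLC with 20 mM–0.5 M ammonium acetate gradient. Inhibition calculated from substrate peak-area percentage. IC50 determined. S. aureus strains share one SA enzyme.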

Staphylococcus aureus [6] = test: Antimicrobial activity against methicillin-resistant Staphylococcus aureus ATCC 33592 after 18 to 24 hrs by alamar blue assay; format: functional; in short: as §2
Staphylococcus aureus [7] = test: Antimicrobial activity against oxacillin- and methicillin-resistant Staphylococcus aureus isolate Sa-OXA-R2 after 18 to 24 hrs by alamar blue assay; format: functional; in short: as §2
Bacillus subtilis = test: Antimicrobial activity against Bacillus subtilis ATCC 23857 after 18 to 24 hrs by alamar blue assay; format: functional; in short: as §1
Staphylococcus aureus [8] = test: Antimicrobial activity against wild-type Staphylococcus aureus ATCC 29213 after 18 to 24 hrs by alamar blue assay; conditions: for MIC90: Staphylococcus aureus, ATCC 29213
Staphylococcus aureus [9] = test: Antimicrobial activity against Staphylococcus aureus ATCC 29213 after 18 to 24 hrs by alamar blue assay
[10] = Inhibition of transglycosylase assessed as inhibition of NBD- labelled lipid II polymerization at 100 uM; in short: as §3
[11] = Displacement of fluorescein-labeled moenomycin from transglycosylase at 100 uM after 30 mins by fluorescence anisotropy binding assay
[12] = Inhibition of transglycosylase assessed as inhibition of NBD- labelled lipid II polymerization; in short: as §3
[13] = Inhibition of transglycosylase in Staphylococcus aureus ATCC 33592 assessed as inhibition of NBD- labelled lipid II polymerization; in short: as §3
[14] = Inhibition of transglycosylase in Staphylococcus aureus isolate Sa-OXA-R2 assessed as inhibition of NBD- labelled lipid II polymerization; in short: as §3
[15] = Inhibition of transglycosylase in Staphylococcus aureus ATCC 29213 assessed as inhibition of NBD- labelled lipid II polymerization; in short: as §3
[16] = Inhibition of transglycosylase in Staphylococcus aureus isolate NTUH4722 assessed as inhibition of NBD- labelled lipid II polymerization; in short: as §3
[17] = Serratia marcescens, ATCC 14756, read-out: MIC
[18] = Mycolicibacterium smegmatis, BCRC 11565
[19] = Stenotrophomonas maltophilia, ATCC 13637, read-out: MIC
[20] = Pseudomonas aeruginosa, ATCC 25619, read-out: MIC
[21] = Acinetobacter baumannii, ATCC 49139, read-out: MIC
[22] = Staphylococcus aureus, ATCC 33592
[23] = Escherichia coli, read-out: MIC
[24] = Mycolicibacterium smegmatis, BCRC 11565, read-out: MIC
[25] = Staphylococcus aureus, ATCC 33592, read-out: MIC

Row | Compound | MIC (Serratia marcescens; [17]) [µg/mL] | MIC90 (Escherichia coli; Escherichia coli) [µM] | Ki [1] [µM] | MIC90 [2, 18] [µM] | MIC [3, 19] [µg/mL] | MIC90 (Staphylococcus aureus [4]) [µM] | MIC (Pseudomonas aeruginosa; [20]) [µg/mL] | MIC (Acinetobacter baumannii; [21]) [µg/mL] | IC50 [5] [µM] | MIC90 (Staphylococcus aureus [6]; [22]) [µM] | MIC (Bacillus subtilis) [µg/mL] | MIC (Escherichia coli; [23]) [µg/mL] | MIC [2, 24] [µg/mL] | MIC (Staphylococcus aureus [4]) [µg/mL] | MIC (Staphylococcus aureus [9]) [µg/mL] | inhibition [10] [%] | MIC (Staphylococcus aureus [6]; [25]) [µg/mL] | MIC (Staphylococcus aureus [7]) [µg/mL] | inhibition [11] [%] | IC90 [12] [µM] | also measured
1 | CCc1ccc2oc(-c3cccc(NC(=O)c4ccc([N+](=O)[O-])o4)c3)nc2c1 | 32 (≈ 84.8 µM) | > 512 | 98 | 0.5 (≈ 0.189 µg/mL) | 32 (≈ 84.8 µM) | 1 (≈ 0.377 µg/mL) | 128 (≈ 339 µM) | 12 (≈ 31.8 µM) | 30.3 | 0.5 (≈ 0.189 µg/mL) | 0.06 (≈ 0.159 µM) |  |  |  |  |  |  |  |  |  | MIC90 (Staphylococcus aureus [7]): 1 µM (≈ 0.377 µg/mL); MIC90 (Staphylococcus aureus [8]): 1 µM (≈ 0.377 µg/mL)
2 | CCN(CC)c1cc(C)c2cc(NC(=O)c3ccc([N+](=O)[O-])o3)ccc2n1 | 32 (≈ 86.9 µM) |  |  |  | 32 (≈ 86.9 µM) |  | 128 (≈ 347 µM) | 12 (≈ 32.6 µM) |  |  | 0.06 (≈ 0.163 µM) | 256 (≈ 695 µM) | 0.5 (≈ 1.36 µM) | > 4 | 2 (≈ 5.43 µM) | 0 | > 4 | > 4 | 90 |  | 
3 | O=C(Nc1ccc(Cl)c(C(=O)c2ccc(Cl)cc2)c1)c1cc(Cl)ccc1O | 16 (≈ 38 µM) |  |  |  | 16 (≈ 38 µM) |  | 16 (≈ 38 µM) | 16 (≈ 38 µM) |  |  | < 0.03 | 8 (≈ 19 µM) | 0.5 (≈ 1.19 µM) |  | 4 (≈ 9.51 µM) |  | 4 (≈ 9.51 µM) |  |  | 100 | MIC (Serratia marcescens): 16 µg/mL (≈ 38 µM); MIC (Escherichia coli): 8 µg/mL (≈ 19 µM); MIC [2]: 0.5 µg/mL (≈ 1.19 µM); MIC [3]: 16 µg/mL (≈ 38 µM); MIC (Pseudomonas aeruginosa): 16 µg/mL (≈ 38 µM); MIC (Acinetobacter baumannii): 16 µg/mL (≈ 38 µM); MIC (Staphylococcus aureus [6]): 4 µg/mL (≈ 9.51 µM); MIC (Staphylococcus aureus [8]): >4 µg/mL
4 | O=C(c1ccc(Cl)cc1)c1cc(NC(=O)c2cc(Cl)cc(Br)c2O)c(Cl)cc1Cl | 16 (≈ 30 µM) |  |  |  | 16 (≈ 30 µM) |  | 16 (≈ 30 µM) | 16 (≈ 30 µM) |  |  | < 0.03 | 8 (≈ 15 µM) | 0.5 (≈ 0.936 µM) | 0.25 (≈ 0.468 µM) | 0.25 (≈ 0.468 µM) | 90 | 0.25 (≈ 0.468 µM) | 0.25 (≈ 0.468 µM) | 92 | 100 | 
5 | COc1cccc(-c2coc3c(C)c4oc(=O)c(CCC(=O)O)c(C)c4cc23)c1 | > 256 |  |  |  | > 256 |  | > 256 | > 256 |  |  | > 64 | > 256 | 1 (≈ 2.55 µM) | 2.5 (≈ 6.37 µM) | 2.5 (≈ 6.37 µM) | 0 | 2.5 (≈ 6.37 µM) | 2.5 (≈ 6.37 µM) | 90 |  | 
6 | O=C(c1ccc(Cl)cc1)c1ccc(Oc2ccc(Cl)cc2)c(NC(=O)c2cc(I)cc(I)c2O)c1 | 16 (≈ 21.9 µM) | > 512 | 68 | 44 (≈ 32.1 µg/mL) | 16 (≈ 21.9 µM) | 11 (≈ 8.03 µg/mL) | 16 (≈ 21.9 µM) | 16 (≈ 21.9 µM) | 2.1 | 5.5 (≈ 4.02 µg/mL) | < 0.03 |  |  |  |  |  |  |  |  | < 25 | IC50 [13]: 9.3 µM; IC50 [14]: 9.3 µM; IC50 [15]: 9.3 µM; IC50 [16]: 9.3 µM; MIC90 (Staphylococcus aureus [7]): 11 µM (≈ 8.03 µg/mL); MIC90 (Staphylococcus aureus [8]): 11 µM (≈ 8.03 µg/mL)
7 | O=C(Nc1cc(Cl)ccc1Oc1ccccc1)c1cc(Br)cc(Br)c1O | 16 (≈ 32.2 µM) |  |  |  | 16 (≈ 32.2 µM) |  | 16 (≈ 32.2 µM) | 16 (≈ 32.2 µM) |  |  | < 0.03 | 8 (≈ 16.1 µM) | 0.5 (≈ 1 µM) | 0.5 (≈ 1 µM) | 0.5 (≈ 1 µM) | 100 | 0.25 (≈ 0.502 µM) | 0.5 (≈ 1 µM) | 97 | 50 | 
8 | Cc1ccc(C(C)C)c(Oc2ccccc2NC(=O)c2cc(I)cc(I)c2O)c1 | 16 (≈ 26.1 µM) | > 512 | 98 | 13 (≈ 7.97 µg/mL) | 16 (≈ 26.1 µM) | 1.6 (≈ 0.981 µg/mL) | 16 (≈ 26.1 µM) | 16 (≈ 26.1 µM) | 7.2 | 3.3 (≈ 2.02 µg/mL) | < 0.03 |  |  |  |  |  |  |  |  | < 25 | IC50 [13]: 27.8 µM; IC50 [14]: 27.8 µM; IC50 [15]: 27.8 µM; IC50 [16]: 27.8 µM; MIC90 (Staphylococcus aureus [7]): 13 µM (≈ 7.97 µg/mL); MIC90 (Staphylococcus aureus [8]): 6.5 µM (≈ 3.99 µg/mL)
9 | O=C(Nc1ccc(Cl)c(Cl)c1)c1ccc([N+](=O)[O-])o1 | 32 (≈ 106 µM) |  |  |  | 32 (≈ 106 µM) |  | 128 (≈ 425 µM) | 12 (≈ 39.9 µM) |  |  | 0.06 (≈ 0.199 µM) | 256 (≈ 850 µM) | 0.5 (≈ 1.66 µM) | 4 (≈ 13.3 µM) | 2 (≈ 6.64 µM) | 0 | 2 (≈ 6.64 µM) | > 4 | 96 |  | 
10 | O=C(Nc1ccc(Cl)c(Cl)c1)c1cc(Cl)cc(Cl)c1O [3,3',4',5-TETRACHLOROSALICYLANILIDE] | 16 (≈ 45.6 µM) |  |  |  | 16 (≈ 45.6 µM) |  | 16 (≈ 45.6 µM) | 16 (≈ 45.6 µM) |  |  | < 0.03 | 8 (≈ 22.8 µM) | 0.5 (≈ 1.42 µM) | 1 (≈ 2.85 µM) | 0.25 (≈ 0.712 µM) | 0 | 1 (≈ 2.85 µM) | 1 (≈ 2.85 µM) | 90 |  | 
